Bioassay records deposited in PubChem BioAssay by several laboratories.
The list is not random: actives were taken first. Their share in the collection is about 4.8%.
697 NFkB inh: inhibitors of the PMA/ionomycin-induced NF-kB reporter in 697 B cells | 697 B-cell NF-kB luciferase reporter, 16 h | inhibition, % at 4 µM | AID 435022 | 330,000 compounds, 0.33% hits; in the data active = inhibition above about 35%
HSF1 inhib: HSF1 inhibition; AID 2098; activity change, negative = inhibition, % at 7.5 µM (by protocol); 300,000 compounds, 0.77% hits; NIH3T3-HGL HSE-luciferase, MG132-induced, luminescence 8 h; hits give low values;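 active = more than half of replicate wells show activity change below -50%, luminescence cut by over half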;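 also: luciferase reports HSF-1 transcriptional activity via heat shock element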
HSF1 activator: increases HSF-1 driven luciferase reporter signal | activation, % at 9 µM | 300,000 compounds, 1.7% hits | NIH3T3-HGL HSF-1 luciferase reporter, MG132, 8 h; 100% = twice DMSO control signal;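 active = mean replicate activation of at least 50% with a set share of replicates each reaching 50%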
Jurkat NFkB inh: lowers PMA/ionomycin-induced NF-kB signal in Jurkat cells; PMA/ionomycin-induced NF-kB luciferase reporter, luminescence; 330,000 compounds, 0.53% hits; inhibition, % at 4 µM; in the data active = inhibition above about 50%
GPR7 antagonist: antagonists of human GPR7 (neuropeptides B/W receptor 1); P48145; GPR7-expressing cells, fluorescence antagonist assay; inhibition, % at 4.4 µM; 290,000 compounds, 1.1% hits; in the data active = inhibition above about 16%, passing the limit was not always enough;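 also: cells stimulated with the agonist NPW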
Target sequence (P48145 whole entry, looked up): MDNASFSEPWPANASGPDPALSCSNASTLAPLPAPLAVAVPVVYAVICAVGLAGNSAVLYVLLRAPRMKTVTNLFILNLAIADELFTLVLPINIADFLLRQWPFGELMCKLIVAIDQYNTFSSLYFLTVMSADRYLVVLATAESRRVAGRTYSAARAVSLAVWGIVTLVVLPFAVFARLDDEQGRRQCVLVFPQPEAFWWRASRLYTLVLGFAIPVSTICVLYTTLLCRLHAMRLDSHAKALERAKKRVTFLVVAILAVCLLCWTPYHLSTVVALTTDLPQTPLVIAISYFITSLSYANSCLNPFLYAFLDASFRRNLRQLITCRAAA
T cruzi repl: blocks replication of Trypanosoma cruzi; T. cruzi beta-gal in NIH3T3, luminescence, 90 h; inhibition, % (test concentration not listed); 300,000 compounds, 1.4% hits;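 active = mean inhibition across valid replicates above about 55%, limit read from the data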;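 also: signal also drops with host cell toxicity which is not excluded here; higher percent means less beta-gal luminescence so fewer parasites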
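System: NIH/3T3 fibroblasts plus reporter T. cruzi. Medium: DMEM plus 2% FBS. Probe or stimulus: 5000 reporter trypomastigotes per well. Compound: single 50 nL compound addition per well in DMSO. Incubation: co-culture of at least 90 h after 3 h attachment. Detection: GalScreen β-gal luminescence, detergent lysis, 60 min. Evaluation: parasite load inhibition, %.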
Hits are given with their value; – = inactive; · = not tested or not shown; + = active, no number.

SMILES	697 NFkB inh	HSF1 inhib	HSF1 activator	Jurkat NFkB inh	GPR7 antagonist	T cruzi repl
Cc1cccc(-n2c(SCC(=O)c3c(N)n(C4CC4)c(=O)[nH]c3=O)nnc2N2CCOCC2)c1	–	·	·	–	·	·
Cc1cc(C)nc(SCC(=O)NC2=NN=C(c3ccc(Br)cc3)CS2)n1	–	–	–	–	–	68
NC(=O)NC(=O)CN1C(=O)NC2(CCOc3ccccc32)C1=O (stereo not drawn)	–	–	–	–	–	–
Cc1ccc(NC2Sc3ccccc3NC2=O)cc1 (stereo not drawn)	–	–	–	–	–	–
COc1cccc(NC(=O)Nc2ccc(C(C)(C)C)cc2)c1	–	–	–	–	–	–
c1ccc(CSc2ncnc3c2cnn3-c2ccccc2)cc1	–	-59	–	–	–	–
Cc1ccccc1OCCn1cc(C=O)c2ccccc21	–	–	–	–	–	–
CCOC(=O)c1ccc(NC(=S)N2CCCC(C)C2)cc1 (stereo not drawn)	–	–	61.9	–	–	–
COc1ccc(-n2c(=O)cc(N3CCN(Cc4ccccc4)CC3)[nH]c2=O)cc1	–	–	–	–	18	–
CCOc1ccc(NC(=O)CCCOc2cc(=O)n(C)c3ccccc23)cc1	–	–	–	–	–	–
N#CCc1c(C#N)c(N)nc(N2CCN(C=O)CC2)c1C#N	–	–	–	–	–	–
COc1ccc(NC(=O)c2ccc(OC(F)F)cc2)cc1Cl	–	–	–	–	–	–
CCCOc1cccc(CN2CCCCC2c2cccnc2)c1 (stereo not drawn)	–	–	–	–	–	55
N#C/C(=C/C=C/c1ccccc1)C(=O)Nc1ccccc1	–	–	–	–	–	69
COC(=O)c1ccc(NC(=O)CSc2nnc(-c3ccccc3)n2C)cc1	–	-67.2	–	–	–	–
CC(/C=N/NC(=O)Cn1cnc2ccccc21)=C\c1ccccc1	–	-65.8	–	–	–	–
C=C(C)c1cccc(C(C)(C)NC(=O)NC2CCN(Cc3ccccc3)CC2)c1	–	–	–	–	–	55
Clc1ccc(SCc2cn3ccsc3n2)cc1	–	–	111	–	–	–
CCNc1nc(NCC)nc(Oc2ccc(OCC)nn2)n1	–	–	–	–	–	–
Cc1cc(OCCOCCN2CCCC2)ccc1C(C)C	–	–	–	–	–	57
C1CCC(C(CC2CCCCN2)C2CCCCC2)CC1 (stereo not drawn)	–	–	–	–	–	56.4
CC(C)CC(=O)Nc1ccc(C(=O)COC(=O)C2=COCCO2)cc1	–	–	–	–	·	–
COc1ccc(CN(CC2CCC(C(=O)O)CC2)C(=S)Nc2cc(Cl)ccc2OC)cc1 (stereo not drawn)	–	–	337	–	–	–
O=C(CN(Cc1ccccc1Cl)S(=O)(=O)c1ccc(Cl)cc1)N/N=C/c1ccc(C(=O)O)cc1	–	-86	–	–	–	–
CC1CCc2nc(NC(=O)c3ccc(S(=O)(=O)N4CCCc5ccccc54)cc3)sc2C1 (stereo not drawn)	–	–	–	–	–	60.9
SMILES	697 NFkB inh	HSF1 inhib	HSF1 activator	Jurkat NFkB inh	GPR7 antagonist	T cruzi repl
N#C/C(=C\c1ccc[nH]1)C(=O)Nc1ccccc1F	–	·	·	–	–	·
COc1ccc(C(c2nnnn2Cc2ccccc2)N2CCN(c3ccccc3)CC2)cc1 (stereo not drawn)	–	–	–	–	–	–
COc1ccc(S(=O)(=O)N2CCOC23CCN(S(=O)(=O)c2ccc(C)cc2)CC3)cc1	–	–	–	–	·	–
Cc1cc(-c2nnc(CCC(=O)N(C)Cc3cccc4ccccc34)o2)no1	–	–	64.3	–	–	–
O=C(Cn1c(=O)oc2ccccc21)NCc1ccco1	–	·	·	–	18	·
COc1ccc(-n2c(SCc3ccc([N+](=O)[O-])cc3)nnc2-c2ccc(C)cc2)cc1	–	–	57	–	–	70
Cc1ccc(Cl)cc1NC(=O)C1CC1c1ccccc1 (stereo not drawn)	–	–	–	–	–	–
CCOC(=O)c1c(NC(=O)Cc2ccccc2)sc2c1CCN(C)C2	–	–	–	–	–	55.4
COc1ccc(CCNCc2ccc(OCc3ccc(Cl)nc3)c(OC)c2)cc1OC	–	–	–	–	–	57
FC(F)(F)c1ccc(Cl)c(NC2=NCCCCC2)c1	–	–	–	–	–	–
CC(C)COc1nc2c(c(=O)n(C)c(=O)n2C)n1C	–	–	–	–	+	–
